Holding throughout (format): cell-based
The target in assay [1] is T1, FPR1 (Homo sapiens, UniProt P21462).
T1 sequence (P21462 1-350): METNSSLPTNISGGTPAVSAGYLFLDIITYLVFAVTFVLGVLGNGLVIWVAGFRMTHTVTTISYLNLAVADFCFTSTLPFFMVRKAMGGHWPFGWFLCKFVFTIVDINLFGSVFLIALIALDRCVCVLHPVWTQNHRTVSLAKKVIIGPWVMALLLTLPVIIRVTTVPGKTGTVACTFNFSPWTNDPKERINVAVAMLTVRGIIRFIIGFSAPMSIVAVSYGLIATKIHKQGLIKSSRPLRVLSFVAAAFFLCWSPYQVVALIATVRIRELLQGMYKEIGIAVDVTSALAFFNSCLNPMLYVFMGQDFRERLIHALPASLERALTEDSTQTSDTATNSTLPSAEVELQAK
In words: Ca2+ mobilization assay in FPR1-HL60 cells. As to conditions: for Emax: read-out: Ca2+ flux FPR1-HL60 efficacy. The method, boiled down:
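FPR1-transfected HL60 cells were grown in RPMI 1640 with 10% heat-inactivated FCS, 10 mM HEPES and G418 (1 mg/mL). Cells were loaded with Fluo-4 AM (1.25 μg/mL final) for 30 min at 37 °C in the dark, then washed and seeded in HBSS+ at 2 × 10^5 cells/well. Fluorescence (485/538 nm) was read every 5 s for 240 s at room temperature after compound addition. Peak rise over baseline was set against 5 nM fMLF (100%). EC50 came from nonlinear regression of 5-6-point curves, mean of three independent experiments. No activity meant no response within 2 min (limits: efficacy >20%, EC50 <50 μM).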
For orientation: Calcium flux is commonly read through the fluorescence of an indicator in the cells.

Assay [2] relates to human neutrophils. In words: Ca2+ mobilization assay in human neutrophils. As to conditions: Homo sapiens, Neutrophil, read-out: Ca2+ flux human neutrophils EC50. The method, boiled down: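 Neutrophils from healthy donors were purified by dextran sedimentation, Histopaque 1077 gradient and hypotonic red-cell lysis (>95% pure, >98% viable). After Fluo-4 AM loading (1.25 μg/mL final, 30 min, 37 °C, dark), cells were seeded at 2 × 10^5/well in HBSS with Ca2+/Mg2+. Fluorescence (485/538 nm) was tracked every 5 s for 240 s at room temperature. Maximum change over baseline was normalised, and EC50 came from a 5-6-point nonlinear fit.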

The target in assay [3] is T2, FPR3 (Homo sapiens, UniProt P25089).
T2 sequence (P25089 1-353): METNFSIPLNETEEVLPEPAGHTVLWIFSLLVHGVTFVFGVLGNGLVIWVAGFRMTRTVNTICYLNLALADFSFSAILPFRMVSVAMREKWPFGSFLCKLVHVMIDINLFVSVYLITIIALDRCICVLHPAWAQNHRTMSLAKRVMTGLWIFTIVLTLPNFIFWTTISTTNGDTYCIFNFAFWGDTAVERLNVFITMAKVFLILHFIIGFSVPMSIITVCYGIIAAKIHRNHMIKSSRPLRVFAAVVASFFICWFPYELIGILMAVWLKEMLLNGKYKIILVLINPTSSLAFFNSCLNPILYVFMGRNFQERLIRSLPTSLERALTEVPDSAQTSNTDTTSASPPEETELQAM
As to the kind of experiment: Ca2+ mobilization assay in FPR3-HL60 cells. The conditions noted are these: for Emax: read-out: Ca2+ flux FPR3-HL60 efficacy. The method, boiled down: (§1)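 FPR2- or FPR3-transfected HL60 cells were grown in RPMI 1640 with 10% heat-inactivated FCS and G418 1 mg/mL. Cells were loaded with Fluo-4 AM (1.25 μg/mL final) for 30 min at 37 °C in the dark, washed, and seeded at 2 × 10^5 cells/well in HBSS+. Fluorescence (ex 485/em 538 nm) was read every 5 s for 240 s at room temperature. Peak rise over baseline was normalised to the reference agonist. EC50 came from 5-6-point nonlinear regression over three independent experiments.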

For assay [4], the target named is T3, FPR2 (Homo sapiens, UniProt P25090).
T3 sequence (P25090 1-351): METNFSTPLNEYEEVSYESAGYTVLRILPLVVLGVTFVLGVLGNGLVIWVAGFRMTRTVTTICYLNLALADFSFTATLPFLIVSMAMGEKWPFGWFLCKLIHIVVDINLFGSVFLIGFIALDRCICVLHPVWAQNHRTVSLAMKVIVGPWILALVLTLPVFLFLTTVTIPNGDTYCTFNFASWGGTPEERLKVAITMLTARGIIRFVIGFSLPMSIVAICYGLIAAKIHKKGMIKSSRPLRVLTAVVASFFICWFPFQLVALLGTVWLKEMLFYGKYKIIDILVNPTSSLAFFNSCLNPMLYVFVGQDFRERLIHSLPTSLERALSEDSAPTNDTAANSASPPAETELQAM
As to the kind of experiment: Ca2+ mobilization assay in FPR2-HL60 cells. As to conditions: for Emax: read-out: Ca2+ flux FPR2-HL60 efficacy. The method, boiled down: as §1

Assay [5] relates to mouse neutrophils. In words: Ca2+ mobilization assay in mouse neutrophils. The conditions noted are these: % of the response induced by 10 nM WKYMVm. The method in brief:
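Bone marrow was flushed from BALB/c mouse tibias and femurs and separated on a Percoll gradient (45/50/55/62/81%, 1600g, 30 min, 10 °C). Red cells were removed over Histopaque 1119. Neutrophils were loaded with Fluo-4 AM (1.25 μg/mL final) for 30 min at 37 °C, seeded in HBSS+ at 2 × 10^5 cells/well, and read at 485/538 nm every 5 s for 240 s at room temperature. Responses were normalized to 10 nM WKYMVm. EC50 came from nonlinear regression of 5-6-point curves, three experiments.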

In general, EC50 refers to the concentration needed to bring the measured effect to its halfway point.

Regarding `O=C(Cn1c(-c2ccc([N+](=O)[O-])cc2)csc1=O)Nc1ccc(Br)cc1` [9h, N-(4-Bromophenyl)-2-[4-(4-nitrophenyl)-2-oxothiazol-3-yl]acetamide], the Emax in assay [1] is 60%. Also, the EC50 in assay [2] was 1.5 ± 0.4 µM.

As for `COc1ccc(-c2csc(=O)n2CC(=O)Nc2ccc(Br)cc2)cc1` [9e, N-(4-Bromophenyl)-2-[4-(4-methoxyphenyl)-2-oxothiazol-3-yl]acetamide], the EC50 was 2.6 ± 0.6 µM in assay [1], 36.1 ± 3.3 µM in assay [3], 7.4 ± 2.3 µM in assay [2] and 1.8 ± 0.16 µM in assay [4]. The Emax in assay [1] is 110%; in assay [3], 85%; in assay [4], 100%.

As to `CCCCc1c(C)nn(CC(=O)Nc2ccc(Br)cc2)c(=O)c1Cc1cccc(OC)c1` [4e, N-(4-Bromophenyl)-2-[4-butyl-5-(3-methoxybenzyl)-3-methyl-6-oxopyridazin-1(6H)-yl]acetamide], the EC50 in assay [2] stood at 2.7 ± 0.7 µM. The Emax in assay [4] is 90%.

Turning to `Cc1csc(=O)n1CC(=O)Nc1ccc(Br)cc1` [9b, N-(4-Bromophenyl)-2-(4-methyl-2-oxo-thiazol-3-yl)acetamide], the concentration for a half-maximal effect (EC50) in assay [1] was found to be 12.4 ± 2.6 µM; in assay [3], 27.8 ± 3.2 µM; in assay [2], 10.7 ± 2.3 µM; in assay [4] it was 4.1 ± 1.1 µM. Further, the Emax was 70% in assay [1], 85% in assay [3] and 80% in assay [4].

For `CCCc1c(C)nn(CC(=O)Nc2ccc(Br)cc2)c(=O)c1Cc1cccc(OC)c1` [4d, N-(4-Bromophenyl)-2-[5-(3-methoxybenzyl)-3-methyl-6-oxo-4-propylpyridazin-1(6H)-yl]acetamide], the results for the Emax in assay [1], in assay [3] and in assay [4] were 115%, 65% and 90%, respectively. Besides, the EC50 in assay [3] was 3.4 ± 0.76 µM; in assay [2] it was 3.2 ± 1.2 µM.

Consider `O=C(Cn1c(-c2ccc(Cl)cc2)csc1=O)Nc1ccc(Br)cc1` [9g, N-(4-Bromophenyl)-2-[4-(4-chlorophenyl)-2-oxothiazol-3-yl]acetamide], for which the Emax in assay [1] and in assay [4] was 75% each time. For the same molecule, in assay [2], the EC50 amounted to 12.2 ± 3.1 µM.

In the case of `O=C(Cn1c(-c2cccc(Cl)c2)csc1=O)Nc1ccc(Br)cc1` [9f, N-(4-Bromophenyl)-2-[4-(3-chlorophenyl)-2-oxothiazol-3-yl]acetamide], the EC50 in assay [1] is 6 ± 1.7 µM; in assay [3], 32.2 ± 3.6 µM; in assay [2], 11.1 ± 2.8 µM; in assay [4], 3 ± 0.7 µM. Also, the Emax was 75% in assay [1], 75% in assay [3] and 110% in assay [4].

For the molecule `Nc1ccc(-c2csc(=O)n2CC(=O)Nc2ccc(Br)cc2)cc1` [compound 10, 2-[4-(4-Aminophenyl)-2-oxothiazol-3-yl]-N-(4-bromophenyl)acetamide], the EC50 in assay [1] was found to be 34.9 ± 4.2 µM; in assay [2], 36.1 ± 3.9 µM; in assay [4], 14.7 ± 3.7 µM. Further, the Emax in assay [1] is 80%; in assay [4], 65%.

`Cc1cc(=O)n(CC(=O)Nc2ccc(Br)cc2)nc1C` [7a, N-(4-Bromophenyl)-2-[3,4-dimethyl-6-oxopyridazin-1(6H)-yl]acetamide]: the EC50 in assay [1] turned out to be 5.7 ± 2.1 µM; in assay [2], 2 ± 0.29 µM; in assay [4] it was 0.51 ± 0.19 µM. Besides, the Emax in assay [1] was 110%; in assay [4], 90%. In addition, the “Ca2+ flux mouse neutrophils efficacy” value in assay [5] came out at 70%.

With `CC(=O)c1sc(=O)n(CC(=O)Nc2ccc(Br)cc2)c1C` [9a, 2-(5-Acetyl-4-methyl-2-oxo-thiazol-3-yl)-N-(4-bromophenyl)acetamide], the EC50 in assay [1] was 8.9 ± 1.9 µM; in assay [2], 12.2 ± 2.5 µM; in assay [4], 5.8 ± 1.4 µM. The Emax in assay [1] was 75%; in assay [4], 60%.

Regarding `Cc1nn(CC(=O)Nc2ccc(Br)cc2)c(=O)cc1-c1ccccc1` [7b, N-(4-Bromophenyl)-2-[3-methyl-6-oxo-4-phenylpyridazin-1(6H)-yl]acetamide], the EC50 in assay [3] stood at 0.97 ± 0.23 µM; in assay [2], 0.2 ± 0.056 µM; in assay [4] it was 0.15 ± 0.052 µM. In addition, the Emax is 95% in assay [3] and 115% in assay [4]. For the same molecule, the “Ca2+ flux mouse neutrophils efficacy” value in assay [5] is recorded as 75%.

With `COc1cccc(-c2csc(=O)n2CC(=O)Nc2ccc(Br)cc2)c1` [9d, N-(4-Bromophenyl)-2-[4-(3-methoxyphenyl)-2-oxothiazol-3-yl]-acetamide], the Emax in assay [1] is 90%; in assay [3] it was 100%; in assay [4] it was 120%. Moreover, the EC50 was 5.1 ± 1.7 µM in assay [3] and 1.3 ± 0.3 µM in assay [2].

In the case of `O=C(Cn1c(-c2ccccc2)csc1=O)Nc1ccc(Br)cc1` [9c, N-(4-Bromophenyl)-2-(2-oxo-4-phenyl-thiazol-3-yl)acetamide], the EC50 in assay [1] came to 1.8 ± 0.6 µM; in assay [3] it was 19.7 ± 2.4 µM; in assay [2], 6 ± 1.5 µM; in assay [4] it was 2.1 ± 0.6 µM. For the same molecule, the Emax is 100% in assay [1], 135% in assay [3] and 95% in assay [4].

With `CCc1c(C)nn(CC(=O)Nc2ccc(Br)cc2)c(=O)c1Cc1cccc(OC)c1` [4c, N-(4-Bromophenyl)-2-[4-ethyl-5-(3-methoxybenzyl)-3-methyl-6-oxopyridazin-1(6H)-yl]acetamide], the Emax in assay [1] was 120%; in assay [3] it was 100%; in assay [4] it was 100%. Also, the EC50 in assay [3] was determined as 4.1 ± 1.7 µM; in assay [2], 1.2 ± 0.3 µM.

These data come from article PMC5299035 (Drug development research, 2016).
